Assay outcomes as filed in PubChem.
IDH1 R132H inh: blocks human IDH1 R132H reductase activity; 70,000 compounds, 0.18% hits; inhibition, % at 10 µM; O75874; diaphorase/resazurin fluorescence, 60 min; in the data active = inhibition above about 34%; inconclusive = no clear call, values can overlap the other calls; inactive = below about 11%;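 also: 0% = DMSO and 100% = no enzyme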
Pf Dd2 growth: inhibitors of Plasmodium falciparum Dd2 growth; 94,000 compounds, 2.3% hits; activity change, % at 10 µM; P. falciparum Dd2 growth, SYBR Green, 72 h; hits give low values; AID 1159554; in the data active = activity change below about -80%; inconclusive = no clear call, values can overlap the other calls
Tcruzi prolif: T. cruzi proliferation inhibition | T. cruzi beta-gal in NIH3T3, GalScreen luminescence, 90 h | inhibition, % at 8.34 µM | 77,000 compounds, 5.9% hits | AID 624255;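 active = mean inhibition above about 93%, with at least 55% of replicates each passing it, limit read from the data, passing the limit was not always enough; inconclusive = only one of those two conditions holds; inactive = neither condition holds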
GASC1 inh: KDM4C (human) demethylase inhibition; Q9H3R0; GST-KDM4C 2-372, H3K9me3 peptide, LANCE TR-FRET; inhibition, % at 12.5 µM; 96,000 compounds, 0.15% hits; AID 720574;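 active = mean replicate inhibition above about 25%, with at least 55% of replicates also reaching it, limit read from the data, passing the limit was not always enough; inconclusive = only one of those two conditions met; inactive = neither condition met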
Target sequence (Q9H3R0 2-372 limits assumed): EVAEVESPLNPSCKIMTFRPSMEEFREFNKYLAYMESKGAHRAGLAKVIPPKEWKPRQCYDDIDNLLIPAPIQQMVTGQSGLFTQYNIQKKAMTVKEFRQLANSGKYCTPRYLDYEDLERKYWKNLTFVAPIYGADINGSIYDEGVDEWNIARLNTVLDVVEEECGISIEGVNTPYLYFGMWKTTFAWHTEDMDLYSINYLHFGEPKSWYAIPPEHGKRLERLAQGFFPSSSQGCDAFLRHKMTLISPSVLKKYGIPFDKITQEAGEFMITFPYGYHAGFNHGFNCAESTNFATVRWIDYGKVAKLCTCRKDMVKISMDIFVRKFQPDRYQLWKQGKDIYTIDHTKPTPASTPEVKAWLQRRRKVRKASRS
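reagent = H3K9me3 peptide substrate, Fe(II), 2-oxoglutarate | system = GST-tagged GASC-1 (JMJD2C) catalytic fragment, aa 2-372 | amount = enzyme final amount 10 nM | read-out = Fall in 671/618 emission ratio as inhibition | medium = HEPES buffer, pH 7.5, plus ascorbate | schedule = 30 min reaction, 60 min detection, RT | measured by = LANCE TR-FRET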
* = called active by the depositor; u = inconclusive; x = no result given. Most compounds without a hit are left out; they make up all but 5.8% or so of the library.

SMILES	IDH1 R132H inh	Pf Dd2 growth	Tcruzi prolif	GASC1 inh
O=C(Nc1ccccc1)N1CCCCN2[C@H](CO)[C@@H](c3ccc(C#Cc4cccnc4)cc3)[C@H]2C1	x	-56	-4	-1
C[C@H]1CN([C@@H](C)CO)C(=O)c2ccccc2-c2ccccc2CO[C@H]1CN(C)Cc1ccc(Oc2ccccc2)cc1	x	-87*	x	-2
COc1ccccc1CNC(=O)C[C@@H]1CC[C@@H]2[C@H](COC[C@@H](O)CN2C(=O)Nc2ccc(Cl)cc2)O1	x	-9	44	1
C[C@@H]1CN([C@@H](C)CO)C(=O)c2c(c3ccccc3n2C)-c2ccccc2CO[C@@H]1CN(C)C(=O)[C@H](C)c1ccccc1	x	-87*	x	-4
OC[C@H]1[C@@H](c2ccc(-c3ccccc3)cc2)[C@H]2CN(Cc3cncnc3)CCCCN21	x	-5	62	1
C[C@H]1CN([C@@H](C)CO)S(=O)(=O)c2ccc(-c3ccncc3)cc2O[C@H]1CN(C)C(=O)C1CCCCC1	8	-18	79	0
COc1cccc(NC(=O)N(C)C[C@H]2Oc3cc(C#Cc4ccccc4)ccc3S(=O)(=O)N([C@@H](C)CO)C[C@H]2C)c1	0	u	120*	0
N#Cc1cccc(-c2ccc(C3[C@H]4CNC[C@@H]3N4Cc3ccc4c(c3)OCO4)cc2)c1 (some centres not stated)	x	-48	x	0
O=C(c1cccnc1)N1CC[C@@H]2[C@H](CO)Nc3ccc(C#Cc4cccnc4)cc3[C@@H]21	x	-64	-15	-1
C[C@@H]1CCCCO[C@H](CN(C)Cc2ccc3c(c2)OCO3)[C@@H](C)CN([C@@H](C)CO)C(=O)c2cc(NC(=O)Nc3cccc4ccccc34)ccc2O1	2	-88*	69	-2
C[C@H]1CN([C@@H](C)CO)C(=O)c2cc(C3=CCCCC3)cnc2O[C@@H]1CN(C)Cc1cccc(F)c1	-2	-14	29	0
COCC#Cc1ccc([C@@H]2[C@H]3CN(C(=O)C4CC4)CC(=O)N3[C@H]2CO)cc1	x	6	x	0
COc1ccc(-c2ccc3c(c2)O[C@H](CN(C)C(C)=O)[C@@H](C)CN([C@H](C)CO)S3(=O)=O)cc1	54*	14	53	56*
COc1ccc2c3c(n(C)c2c1)[C@@H](CO)N(C(=O)c1ccccc1)CC31CCN(C(=O)c2ccccc2)CC1	x	-87*	x	0
COc1ccc2c3c(n(C)c2c1)[C@H](CO)N(CC1CCCC1)CC31CCN(C(=O)Nc2ccccc2)CC1	x	-66	x	-3
O=C(c1ccncc1)N1C[C@@H]2[C@H](c3ccccc31)[C@H](CO)N2Cc1ccc(F)cc1	x	13	33	-1
COc1ccc2c3c([nH]c2c1)[C@H](CO)N(S(=O)(=O)c1ccc(C)cc1)CC31CN(Cc2ccccc2)C1	x	-87*	x	-1
C[C@@H]1CN([C@H](C)CO)C(=O)c2ccccc2-c2ccccc2CO[C@@H]1CN(C)Cc1ccc(Oc2ccccc2)cc1	-4	-88*	x	-1
C[C@@H]1CN([C@H](C)CO)C(=O)Cc2cc(NS(=O)(=O)c3ccc(Cl)cc3)ccc2O[C@@H]1CN(C)Cc1ccc(-c2ccccc2)cc1	x	17	10	5
COC(=O)C[C@@H]1CC[C@@H]2[C@H](COc3ccc(NC(=O)Nc4cccc(C)c4)cc3C(=O)N2C)O1	x	-27	67	1
COc1ccc2c3c([nH]c2c1)[C@@H](CO)N(Cc1ccccc1)CC31CN(C(=O)Cc2ccccc2)C1	x	-84*	x	x
COc1ccc(S(=O)(=O)Nc2cccc3c2O[C@H](CN(C)Cc2ccc(-c4ccccc4)cc2)[C@@H](C)CN([C@H](C)CO)C3=O)cc1	x	-91*	x	0
C[C@H](CO)N1C[C@H](C)[C@@H](CN(C)Cc2cccnc2)Oc2cc(/C=C/c3ccccc3)ccc2S1(=O)=O	x	-89*	x	9
COCC(=O)N1CC[C@@H]2[C@H]1c1cc(-c3ccc(F)cc3)ccc1N(C)[C@@H]2CO	x	15	106	4
COCC(=O)Nc1ccc2c(c1)[C@H]1C[C@H](CC(=O)NCc3ccc(-c4ccccc4)cc3)O[C@@H](CO)[C@H]1O2	-1	5	47	-1
SMILES	IDH1 R132H inh	Pf Dd2 growth	Tcruzi prolif	GASC1 inh
O=C(COc1ccc(S(=O)(=O)N2CCCC2)cc1Cl)Nc1ccccc1	0	x	x	x
Cc1ccccc1-c1ccc([C@H]2[C@@H](CO)N3CCCCN(C(=O)Nc4ccccc4)C[C@H]23)cc1	x	-20	34	-2
COc1ccc(-c2ccc3c(c2)[C@H]2[C@H](CCN2Cc2ccncc2)[C@@H](CO)N3)cc1	x	-82*	x	3
C[C@@H]1CCCCO[C@H](CN(C)Cc2ccc(Cl)c(Cl)c2)[C@@H](C)CN([C@H](C)CO)C(=O)c2cc(NC(=O)CCCCCC(=O)Nc3ccccc3N)ccc2O1	0	-90*	x	-1
COc1ccc(S(=O)(=O)Nc2ccc3c(c2)C(=O)N([C@H](C)CO)C[C@H](C)[C@@H](CN(C)Cc2ccc(Cl)c(Cl)c2)OCCCC[C@@H](C)O3)cc1	2	-90*	x	0
CO[C@H]1CC[C@H]2CCN(C)C(=O)[C@H](C)[C@H](OC)CN(C)C(=O)c3cccc(C#N)c3OC[C@H]1O2	0	33	-36	-1
CCCN1C[C@H](C)[C@H](OC)CN(C)C(=O)c2ccc(NC(=O)CC)cc2OC[C@H]1C	0	x	31	1
CN1[C@H](C(=O)NC2Cc3ccccc3C2)[C@@H](CO)[C@@H]2Cn3c(ccc(-c4ccccc4)c3=O)[C@@H]21	x	-15	41	8
O=C(c1ccccc1)N1CC(=O)N(OCc2ccccc2)C1c1cccs1 (configuration not stated)	3	x	x	x
COc1ccc(CN(C)C[C@@H]2OCCCC[C@@H](C)Oc3ccc(NC(=O)Nc4ccc(OC)cc4)cc3C(=O)N([C@H](C)CO)C[C@@H]2C)cc1	1	37	35	x
COc1ccc(CN(C)C[C@@H]2OCCCC[C@H](C)Oc3ccc(NC(=O)Nc4cccc5ccccc45)cc3C(=O)N([C@H](C)CO)C[C@H]2C)cc1	x	-90*	106	x
C[C@@H]1CN([C@H](C)CO)C(=O)Cc2cc(NS(=O)(=O)c3ccc(Cl)cc3)ccc2O[C@@H]1CN(C)Cc1ccc(C(=O)Nc2ccccc2N)cc1	0	-85*	x	5
CCCNC(=O)N1[C@H](C#N)[C@H](c2ccc(C#Cc3ccc(F)cc3)cc2)[C@H]1CO	x	-86*	93	0
N#C[C@H]1[C@@H](c2ccc(C#CC3CCCC3)cc2)[C@@H](CO)N1S(=O)(=O)c1ccccc1	0	-83*	91	-1
COc1ccc2c3c([nH]c2c1)[C@@H](CO)N(C(=O)Nc1ccc(F)cc1)CC31CCN(Cc2cc(-c3ccccc3)on2)CC1	x	-83*	x	0
C[C@@H]1CCCCO[C@H](CN(C)C(=O)Nc2ccc3c(c2)OCO3)[C@@H](C)CN([C@H](C)CO)C(=O)c2cc(NC(=O)Nc3ccc(C(F)(F)F)cc3)ccc2O1	x	-42	93	1
